The source made the active and inactive calls. The rule behind the calls is not given here.
What was measured:
[1] = molecular target: T1, Gamma-aminobutyric acid receptor subunit alpha-1/beta-2/delta (Homo sapiens, UniProt O14764+P14867+P47870); assay: Antagonist activity at human alpha1beta2delta GABAA receptor expressed in HEK293 Flp-In cells by FMP assay; format: cell-based, Flp-In-293
T1 sequence (P14867 whole entry): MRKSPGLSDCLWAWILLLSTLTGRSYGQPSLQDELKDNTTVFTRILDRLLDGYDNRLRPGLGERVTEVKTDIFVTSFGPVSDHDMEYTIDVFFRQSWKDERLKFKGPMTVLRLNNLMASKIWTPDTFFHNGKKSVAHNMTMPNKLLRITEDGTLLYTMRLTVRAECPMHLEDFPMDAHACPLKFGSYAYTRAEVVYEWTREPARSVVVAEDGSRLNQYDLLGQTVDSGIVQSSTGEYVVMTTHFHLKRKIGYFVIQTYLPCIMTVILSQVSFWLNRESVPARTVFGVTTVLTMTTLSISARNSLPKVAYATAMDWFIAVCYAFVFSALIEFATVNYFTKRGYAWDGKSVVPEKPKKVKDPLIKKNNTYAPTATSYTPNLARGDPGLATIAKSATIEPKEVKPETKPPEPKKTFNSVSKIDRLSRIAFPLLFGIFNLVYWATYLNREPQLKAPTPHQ
T1 sequence (P47870 whole entry): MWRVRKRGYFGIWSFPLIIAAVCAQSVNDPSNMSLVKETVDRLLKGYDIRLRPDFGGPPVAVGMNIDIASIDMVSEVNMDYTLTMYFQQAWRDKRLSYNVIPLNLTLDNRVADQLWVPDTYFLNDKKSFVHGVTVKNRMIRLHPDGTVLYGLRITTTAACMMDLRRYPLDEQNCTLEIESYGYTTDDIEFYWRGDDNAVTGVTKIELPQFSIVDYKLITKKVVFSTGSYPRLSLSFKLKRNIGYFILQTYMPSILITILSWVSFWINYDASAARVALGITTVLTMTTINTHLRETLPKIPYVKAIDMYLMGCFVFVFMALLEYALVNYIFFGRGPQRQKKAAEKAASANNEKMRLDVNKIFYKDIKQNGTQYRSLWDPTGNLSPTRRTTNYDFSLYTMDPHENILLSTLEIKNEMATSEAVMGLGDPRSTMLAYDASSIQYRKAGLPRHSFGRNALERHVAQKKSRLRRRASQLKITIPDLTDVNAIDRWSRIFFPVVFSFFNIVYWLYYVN
T1 sequence (O14764 whole entry): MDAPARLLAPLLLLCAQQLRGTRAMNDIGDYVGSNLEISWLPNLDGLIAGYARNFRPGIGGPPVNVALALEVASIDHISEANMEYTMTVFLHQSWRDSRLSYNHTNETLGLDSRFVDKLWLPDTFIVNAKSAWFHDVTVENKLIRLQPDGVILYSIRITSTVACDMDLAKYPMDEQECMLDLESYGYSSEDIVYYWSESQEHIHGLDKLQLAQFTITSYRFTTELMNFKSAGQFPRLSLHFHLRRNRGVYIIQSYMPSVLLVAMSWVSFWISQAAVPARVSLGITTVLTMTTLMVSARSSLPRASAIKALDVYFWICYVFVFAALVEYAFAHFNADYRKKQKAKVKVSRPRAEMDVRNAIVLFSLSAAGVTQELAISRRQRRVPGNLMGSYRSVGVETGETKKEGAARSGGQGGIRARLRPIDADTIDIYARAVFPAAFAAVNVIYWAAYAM
Summary of the method: (§1)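 HEK293 Flp-In cells stably expressing human δ subunit, transiently transfected with human α and β subunits (1:1) to form αβδ receptors. Read-out is the FLIPR membrane potential dye ΔRFU, baseline to peak/plateau, with GABA EC80 as agonist. Four-parameter fit of concentration–inhibition curves gives IC50, from at least three independent experiments.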

[2] = system: CD4-positive T cell (mouse); assay: Induction of cell proliferation of mouse CD4+ve Th cells at 50 uM measured after 48 hrs in presence of alprazolam by flow cytometry analysis relative to control
[3] = Apparent permeability of compound across basolateral to apical side in MDCK cells; format: ADME, cell-based, Canis lupus familiaris; settings: dog
Summary of the method: (§2)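 MDR1-transfected MDCK monolayers, 0.5 μM test compound added apically or basally. Bidirectional apparent permeability measured in triplicate. Efflux ratio is B→A permeability divided by A→B permeability.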

[4] = Apparent permeability of compound across apical to basolateral side in MDCK cells; format: ADME, cell-based, Canis lupus familiaris; settings: dog; summary of the method: as §2
[5] = Induction of cell proliferation of human CD8-positive T cells at 50 uM measured after 96 hrs in presence of alprazolam by flow cytometry analysis relative to control; format: functional
Summary of the method: (§3)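 Human PBMC from leukocyte cones were CFSE-stained (5 μM) and held at high density overnight. They were then stimulated with soluble anti-CD3 OKT3 (100 pg/mL) plus alprazolam 33 μM, with test compound at 50 μM, for 96 h. CD4+/CD8+ proliferation was measured by CFSE dilution on flow cytometry, at least six independent experiments.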

CD8-positive T cell = assay: Induction of cell proliferation of mouse CD8-positive T cells at 50 uM measured after 48 hrs in presence of alprazolam by flow cytometry analysis relative to control; format: functional, cell-based
Summary of the method: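 Splenocytes from female BALB/c mice were CFSE-stained (5 μM) and stimulated with soluble anti-CD3 145.2C11 (33 ng/mL) plus alprazolam 100 μM, with test compound at 50 μM, for 48 h. CD4+/CD8+ proliferation was measured by CFSE dilution on flow cytometry, at least six independent experiments.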

CD4+ve Th = assay: Induction of cell proliferation of human CD4+ve Th cells at 50 uM measured after 96 hrs in presence of alprazolam by flow cytometry analysis relative to control; format: functional; summary of the method: as §3
[6] = Receptor occupancy at human GABA receptor
[7] = Efflux ratio of apparent permeability across basolateral to apical side over apical to basolateral side in MDCK; format: ADME, cell-based, Canis lupus familiaris; settings: dog; summary of the method: as §2
[8] = molecular target: GABA-A receptor; anion channel; assay: Displacement of [3H]-muscimol from rat brain cortex GABAA receptor assessed as inhibition constant incubated for 1 hr by top-counter microplate scintillation counter method; format: cell membranes, Membrane
[9] = molecular target: Gamma-aminobutyric acid receptor subunit alpha-4/beta-1/delta (Homo sapiens, UniProt O14764+P18505+P48169); assay: Antagonist activity at recombinant human alpha4beta1delta GABAA receptor expressed in HEK293 Flp-In cells by FMP assay; format: cell-based, Flp-In-293; summary of the method: as §1
Homo sapiens = organism: Homo sapiens; assay: Binding affinity to GABA receptor (unknown origin) assessed as equilibrium binding constant by schild plot analysis; settings: filed as antagonist

Chain of Gamma-aminobutyric acid receptor subunit alpha-4/beta-1/delta (P48169 whole entry, one chain of several): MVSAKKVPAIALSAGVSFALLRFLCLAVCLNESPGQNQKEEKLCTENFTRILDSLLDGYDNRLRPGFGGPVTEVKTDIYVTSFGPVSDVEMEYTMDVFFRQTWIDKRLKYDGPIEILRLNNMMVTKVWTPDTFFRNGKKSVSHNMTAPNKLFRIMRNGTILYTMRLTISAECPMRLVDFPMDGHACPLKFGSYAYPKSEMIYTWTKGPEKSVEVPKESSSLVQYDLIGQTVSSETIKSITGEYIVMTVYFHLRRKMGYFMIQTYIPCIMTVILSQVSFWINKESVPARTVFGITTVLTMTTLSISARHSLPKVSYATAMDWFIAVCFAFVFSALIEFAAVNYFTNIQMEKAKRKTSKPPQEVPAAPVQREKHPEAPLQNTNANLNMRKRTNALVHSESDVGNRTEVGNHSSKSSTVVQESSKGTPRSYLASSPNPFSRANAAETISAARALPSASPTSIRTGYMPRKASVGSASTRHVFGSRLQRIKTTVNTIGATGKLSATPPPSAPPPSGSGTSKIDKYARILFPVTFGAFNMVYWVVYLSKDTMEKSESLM
Chain of Gamma-aminobutyric acid receptor subunit alpha-4/beta-1/delta (P18505 whole entry, one chain of several): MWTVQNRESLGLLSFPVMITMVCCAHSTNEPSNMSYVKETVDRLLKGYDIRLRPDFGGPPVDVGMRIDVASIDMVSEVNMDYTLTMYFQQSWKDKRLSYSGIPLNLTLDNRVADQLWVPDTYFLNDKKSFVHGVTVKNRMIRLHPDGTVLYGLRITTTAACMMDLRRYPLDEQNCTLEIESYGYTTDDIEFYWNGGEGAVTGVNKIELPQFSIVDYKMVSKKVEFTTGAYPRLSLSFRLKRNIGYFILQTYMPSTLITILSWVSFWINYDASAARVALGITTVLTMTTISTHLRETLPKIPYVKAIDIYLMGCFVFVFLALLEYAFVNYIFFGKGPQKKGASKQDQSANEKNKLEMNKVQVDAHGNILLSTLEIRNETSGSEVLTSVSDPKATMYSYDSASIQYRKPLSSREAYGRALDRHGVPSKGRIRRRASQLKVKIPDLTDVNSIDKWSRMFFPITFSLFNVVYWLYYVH

SMILES	IC50 [1] [nM]	IC50 ([1]; read-out: pIC50 (converted)) [nM]	Ki [8] [nM]	IC50 [9] [nM]	IC50 ([9]; read-out: pIC50 (converted)) [nM]	other results
Cc1ccc(C(=O)N2CCC3(CCNCC3)CC2)cc1	13200	13200				
Cc1cccc(C(=O)N2CCC3(CCNCC3)CC2)c1	4950	4900				Activity [2]: Active; Papp B→A [3]: 15 ×10⁻⁶ cm/s; Papp A→B [4]: 1.3 ×10⁻⁶ cm/s; Activity [5]: 20%; Activity (CD8-positive T cell): Active; Activity (CD4+ve Th): 20%; pIC50 [6]: 7.152; efflux ratio [7]: 11.5
CC(=O)Nc1cccc(C(=O)N2CCC3(CCNCC3)CC2)c1			560	1030	1020	
O=C(Nc1cccc(C(=O)N2CCC3(CCNCC3)CC2)c1)c1cccs1			20	88	87.1	Kb (Homo sapiens): 6.9 nM

— ChEMBL document CHEMBL5096209, “Structure-Activity Studies of 3,9-Diazaspiro[5.5]undecane-Based γ-Aminobutyric Acid Type A Receptor Antagonists with Immunomodulatory Effect” (J Med Chem, 2021)
